Experimental data from ChEMBL document CHEMBL1122854, “Novel bis[1,6-dihydro-6,6-dimethyl-1,3,5-triazine-2,4-diamines] as antitrypanosomal agents” (1985).

Key:
Type in all cases: functional
[1] = tested on: Mus musculus; test: (§1) Antitrypanosomal activity was evaluated against Trypanosoma rhodesiense infections in mice, at dose 26 mg/kg, administered subcutaneously;Cures; conditions: route subcutaneous
In short: (§2)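 IUR/HA Swiss mice (six weeks old, 30-32 g) infected i.p. with Wellcome CT strain T. rhodesiense. A single subcutaneous dose in peanut oil was given about 2 h after inoculation, with five mice per dose level. Positive control was stilbamidine or 2-hydroxystilbamidine isethionate at 40 mg/kg. Deaths before day 4 were scored toxic, and 30-day survivors cured.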

[2] = tested on: Trypanosoma brucei rhodesiense; test: Antitrypanosomal activity against Trypanosoma rhodesiense infections in mice, 424 mg/kg administered subcutaneously; conditions: route subcutaneous; in short: as §2
[3] = tested on: Mus musculus; test: (§3) Antitrypanosomal activity was evaluated against Trypanosoma rhodesiense infections in mice, at dose 53 mg/kg, administered subcutaneously; conditions: route subcutaneous; in short: as §2
[4] = tested on: Trypanosoma brucei rhodesiense; test: Antitrypanosomal activity was evaluated against Trypanosoma rhodesiense infections in mice, at dose 26 mg/kg, administered subcutaneously;Toxic; conditions: route subcutaneous; in short: as §2
[5] = tested on: Trypanosoma brucei rhodesiense; test: Antitrypanosomal activity was evaluated against Trypanosoma rhodesiense infections in mice, at dose 106 mg/kg, administered subcutaneously; conditions: route subcutaneous; in short: as §2
[6] = tested on: Trypanosoma brucei rhodesiense; test: Antitrypanosomal activity was evaluated against Trypanosoma rhodesiense infections in mice, at dose 26 mg/kg, administered subcutaneously; conditions: route subcutaneous; in short: as §2
[7] = tested on: Mus musculus; test: Antitrypanosomal activity was evaluated against Trypanosoma rhodesiense infections in mice, at dose 6.6 mg/kg, administered subcutaneously; conditions: route subcutaneous
In short: (§4)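 Six-week-old IUR/HA Swiss mice (30-32 g), 5 per dose, infected ip with 0.5 mL of a 1:50 000 dilution of heparinized heart blood from donor mice infected 3 days before (Wellcome CT strain). Single sc dose in peanut oil about 2 h post-inoculation. Deaths before day 4 counted toxic. ΔMST versus untreated controls; survivors at 30 days counted cured.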

[8] = tested on: Trypanosoma brucei rhodesiense; test: Antitrypanosomal activity was evaluated against Trypanosoma rhodesiense infections in mice, at dose 1.6 mg/kg, administered subcutaneously; conditions: route subcutaneous; in short: as §4
[9] = tested on: Mus musculus; test: Antitrypanosomal activity was evaluated against Trypanosoma rhodesiense infections in mice, at dose 3.3 mg/kg, administered subcutaneously; conditions: route subcutaneous; in short: as §4
[10] = tested on: Mus musculus; test: Antitrypanosomal activity was evaluated against Trypanosoma rhodesiense infections in mice, at dose 13mg/kg, administered subcutaneously; in short: as §4
[11] = tested on: Mus musculus; test: Antitrypanosomal activity was evaluated against Trypanosoma rhodesiense infections in mice, at dose 212 mg/kg, administered subcutaneously;Cures; conditions: route subcutaneous; in short: as §2
[12] = tested on: Mus musculus; test: (§5) Antitrypanosomal activity was evaluated against Trypanosoma rhodesiense infections in mice, at dose 212 mg/kg, administered subcutaneously; conditions: route subcutaneous; in short: as §4
[13] = tested on: Trypanosoma brucei rhodesiense; test: Antitrypanosomal activity was evaluated against Trypanosoma rhodesiense infections in mice, at dose 424 mg/kg, administered subcutaneously; conditions: route subcutaneous; in short: as §4
[14] = tested on: Mus musculus; test: Antitrypanosomal activity was evaluated against Trypanosoma rhodesiense infections in mice, at dose 106 mg/kg, administered subcutaneously; Cures; conditions: route subcutaneous; in short: as §2
[15] = tested on: Mus musculus; test: Antitrypanosomal activity was evaluated against Trypanosoma rhodesiense infections in mice, at dose 53 mg/kg, administered subcutaneously;Cures; conditions: route subcutaneous; in short: as §2
[16] = tested on: Trypanosoma brucei rhodesiense; test: as §3; conditions: route subcutaneous; in short: as §4
[17] = tested on: Trypanosoma brucei rhodesiense; test: Antitrypanosomal activity against Trypanosoma rhodesiense infections in mice, 3.3 mg/kg administered subcutaneously; conditions: route subcutaneous; in short: as §4
[18] = tested on: Mus musculus; test: Antitrypanosomal activity was evaluated against Trypanosoma rhodesiense infections in mice, at dose 13 mg/kg, administered subcutaneously;Cures; conditions: route subcutaneous; in short: as §2
[19] = tested on: Mus musculus; test: Antitrypanosomal activity was evaluated against Trypanosoma rhodesiense infections in mice, at dose 424 mg/kg, administered subcutaneously;Toxic; conditions: route subcutaneous; in short: as §2
[20] = tested on: Trypanosoma brucei rhodesiense; test: Anti-trypanosomal activity against Trypanosoma rhodesiense infections in mice, 26 mg/kg administered subcutaneously; conditions: route subcutaneous; in short: as §4
[21] = tested on: Trypanosoma brucei rhodesiense; test: as §5; conditions: route subcutaneous; in short: as §4
[22] = tested on: Trypanosoma brucei rhodesiense; test: Antitrypanosomal activity against Trypanosoma rhodesiense infections in mice, 6.6 mg/kg administered subcutaneously; conditions: route subcutaneous; in short: as §4
[23] = tested on: Mus musculus; test: Antitrypanosomal activity was evaluated against Trypanosoma rhodesiense infections in mice, at dose 53 mg/kg, administered subcutaneously; Cures; conditions: route subcutaneous; in short: as §2
[24] = tested on: Mus musculus; test: Antitrypanosomal activity was evaluated against Trypanosoma rhodesiense infections in mice, at dose 424 mg/kg, administered subcutaneously;Cures; conditions: route subcutaneous; in short: as §2
[25] = tested on: Mus musculus; test: as §5; conditions: route subcutaneous; in short: as §2; remark: listed apart in the source
[26] = tested on: Trypanosoma brucei rhodesiense; test: Antitrypanosomal activity against Trypanosoma rhodesiense infections in mice, 106 mg/kg administered subcutaneously; conditions: route subcutaneous; in short: as §4
[27] = tested on: Mus musculus; test: Antitrypanosomal activity was evaluated against Trypanosoma rhodesiense infections in mice, at dose 424 mg/kg, administered subcutaneously; Cures; conditions: route subcutaneous; in short: as §2
[28] = tested on: Mus musculus; test: (§6) Antitrypanosomal activity was evaluated against Trypanosoma rhodesiense infections in mice, at dose 106 mg/kg, administered subcutaneously;Toxic; conditions: route subcutaneous; in short: as §2
[29] = tested on: Mus musculus; test: Antitrypanosomal activity was evaluated against Trypanosoma rhodesiense infections in mice, at dose 106 mg/kg, administered subcutaneously;Cures; conditions: route subcutaneous; in short: as §2
[30] = tested on: Mus musculus; test: Antitrypanosomal activity was evaluated against Trypanosoma rhodesiense infections in mice, at dose 212 mg/kg, administered subcutaneously;Toxic; conditions: route subcutaneous; in short: as §2
[31] = tested on: Mus musculus; test: Antitrypanosomal activity was evaluated against Trypanosoma rhodesiense infections in mice, at dose 1.6mg/kg, administered subcutaneously;Cures; in short: as §2
[32] = tested on: Mus musculus; test: Antitrypanosomal activity was evaluated against Trypanosoma rhodesiense infections in mice, at dose 3.3 mg/kg, administered subcutaneously;Cures; conditions: route subcutaneous; in short: as §2
[33] = tested on: Mus musculus; test: Antitrypanosomal activity was evaluated against Trypanosoma rhodesiense infections in mice, at dose 53 mg/kg, administered subcutaneously;Toxic; conditions: route subcutaneous; in short: as §2
[34] = tested on: Mus musculus; test: Antitrypanosomal activity was evaluated against Trypanosoma rhodesiense infections in mice, at dose 6.6 mg/kg, administered subcutaneously;Cures; conditions: route subcutaneous; in short: as §2
[35] = tested on: Trypanosoma brucei rhodesiense; test: as §6; conditions: route subcutaneous; in short: as §2
[36] = tested on: Mus musculus; test: as §1; conditions: route subcutaneous; in short: as §4; remark: listed apart in the source
[37] = tested on: Mus musculus; test: Antitrypanosomal activity was evaluated against Trypanosoma rhodesiense infections in mice, at dose 13 mg/kg, administered subcutaneously; conditions: route subcutaneous; in short: as §2
[38] = tested on: Mus musculus; test: Antitrypanosomal activity was evaluated against Trypanosoma rhodesiense infections in mice, at dose 1.6 mg/kg, administered subcutaneously; Cures; conditions: route subcutaneous; in short: as §2
[39] = tested on: Mus musculus; test: Antitrypanosomal activity was evaluated against Trypanosoma rhodesiense infections in mice, at dose 3.3 mg/kg, administered subcutaneously; Cures; conditions: route subcutaneous; in short: as §2
[40] = tested on: Mus musculus; test: Antitrypanosomal activity was evaluated against Trypanosoma rhodesiense infections in mice, at dose 6.6 mg/kg administered subcutaneously; Cures; conditions: route subcutaneous; in short: as §2
[41] = tested on: Mus musculus; test: Antitrypanosomal activity was evaluated against Trypanosoma rhodesiense infections in mice, at dose 13 mg/kg, administered subcutaneously;Toxic; conditions: route subcutaneous; in short: as §2
[42] = tested on: Mus musculus; test: Antitrypanosomal activity was evaluated against Trypanosoma rhodesiense infections in mice, at dose 106 mg/kg, administered orally; conditions: route oral
[43] = tested on: Mus musculus; test: Antitrypanosomal activity was evaluated against Trypanosoma rhodesiense infections in mice, at dose 53 mg/kg, administered orally; conditions: route oral
[44] = tested on: Mus musculus; test: Antitrypanosomal activity was evaluated against Trypanosoma rhodesiense infections in mice, at dose 6.6 mg/kg, administered subcutaneously;Toxic; conditions: route subcutaneous; in short: as §2
[45] = tested on: Mus musculus; test: Antitrypanosomal activity was evaluated against Trypanosoma rhodesiense infections in mice, at dose 424 mg/kg, administered orally; conditions: route oral
[46] = tested on: Mus musculus; test: Antitrypanosomal activity was evaluated against Trypanosoma rhodesiense infections in mice, at dose 26 mg/kg, administered orally; conditions: route oral
[47] = tested on: Mus musculus; test: Antitrypanosomal activity was evaluated against Trypanosoma rhodesiense infections in mice, at dose 212 mg/kg, administered orally; conditions: route oral
[48] = tested on: Mus musculus; test: Antitrypanosomal activity was evaluated against Trypanosoma rhodesiense infections in mice, at dose 26 mg/kg, administered orally;Toxic; conditions: in the assay text read “administered subcutaneously” for “administered orally”

CC1(C)N=C(N)N=C(N)N1c1ccc(NC(=O)Nc2ccc(N3C(N)=NC(N)=NC3(C)C)cc2)cc1.Cl.Cl
Cures [1]: 1 | Toxic [2]: 5 | Toxic [3]: 5 | Toxic [4]: 1 | Toxic [5]: 5

CC1(C)N=C(N)N=C(N)N1c1ccc(C(c2ccc(N3C(N)=NC(N)=NC3(C)C)cc2)c2ccc(N3C(N)=NC(N)=NC3(C)C)cc2)cc1.Cl.Cl
Toxic [6]: 5 | Toxic [2]: 5 | Delta MST [7]: -0.1 days | Toxic [5]: 5 | Delta MST [8]: 0.1 days | Delta MST [9]: -0.1 days | Delta MST [10]: 0.1 days

CC1(C)N=C(N)N=C(N)N1c1ccc(CCc2ccc(N3C(N)=NC(N)=NC3(C)C)cc2)cc1.Cl.Cl
Cures [11]: 3 | Delta MST [12]: 3.8 days | Delta MST [13]: 0.2 days | Cures [14]: 5 | Cures [15]: 4 | Cures [1]: 4 | Delta MST [16]: 7.8 days | Delta MST [17]: 3.2 days | Delta MST [7]: 3.4 days | Cures [18]: 4 | Toxic [19]: 3 | Delta MST [20]: 7.7 days

Cl.Cl.NC1=NC(c2ccccc2)N(c2ccc(CCc3ccc(N4C(N)=NC(N)=NC4c4ccccc4)cc3)cc2)C(N)=N1 (configuration not stated)
Cures [11]: 4 | Delta MST [21]: 2.2 days | Cures [14]: 5 | Cures [1]: 1 | Delta MST [22]: 0 days | Delta MST [17]: 0.4 days | Cures [23]: 5 | Toxic [19]: 2 | Cures [24]: 3 | Delta MST [20]: 4.1 days

CC1(C)N=C(N)N=C(N)N1c1ccc(Cc2ccc(N3C(N)=NC(N)=NC3(C)C)cc2)cc1.Cl.Cl
Cures [15]: 2 | Cures [1]: 1 | Toxic [25]: 5 | Delta MST [16]: 6.5 days | Delta MST [26]: 8 days | Cures [27]: 5 | Toxic [28]: 2 | Delta MST [20]: 4 days

CC1(C)N=C(N)N=C(N)N1c1ccc2c(c1)Cc1cc(N3C(N)=NC(N)=NC3(C)C)ccc1-2.Cl.Cl
Delta MST [21]: 26 days | Cures [15]: 4 | Cures [29]: 1 | Delta MST [26]: 2 days | Toxic [2]: 5 | Delta MST [22]: 4.3 days | Delta MST [17]: 4 days | Cures [18]: 3 | Toxic [30]: 4 | Cures [31]: 1 | Delta MST [8]: 3 days | Cures [32]: 1 | Toxic [33]: 1 | Cures [34]: 2 | Toxic [35]: 3 | Delta MST [36]: 3 days | Delta MST [20]: 4.5 days

CC1(C)N=C(N)N=C(N)N1c1ccc(-c2ccc(N3C(N)=NC(N)=NC3(C)C)cc2)cc1.Cl.Cl
Toxic [25]: 5 | Toxic [6]: 5 | Delta MST [22]: 7.8 days | Toxic [3]: 5 | Delta MST [17]: 9.2 days | Toxic [37]: 5 | Cures [38]: 1 | Toxic [5]: 5 | Delta MST [8]: 3.7 days | Cures [39]: 1 | Cures [40]: 4

CC1(C)N=C(N)N=C(N)N1c1ccc(CCc2cccc(N3C(N)=NC(N)=NC3(C)C)c2)cc1.Cl.Cl
Toxic [41]: 1 | Delta MST [42]: 0.4 days | Delta MST [43]: 0.2 days | Toxic [44]: 1 | Delta MST [7]: 1.7 days | Delta MST [45]: 3.7 days | Delta MST [46]: 0 days | Cures [24]: 1 | Cures [34]: 1 | Delta MST [9]: 1 days | Delta MST [47]: 1.8 days | Toxic [48]: 5
